Experimental data collected from several papers.
Each line is one published result; the experiments were not run side by side.
Target: Myosin light chain kinase, smooth muscle (MYLK, Homo sapiens, UniProt Q15746)

N[C@H]1CCN(c2nccc(-c3cnn4ncccc34)n2)C1 — remaining binding (binding; 1 µM): 81%
Cc1cc(C)c(-n2ccn3nc(-c4cccnc4)cc23)cc1NC(=O)c1cc(C#N)cc(S(F)(F)(F)(F)F)c1 — remaining binding (cell-free assay; competition with immobilised ligand; 0.1 µM): 57.7%
COc1ccnn2ncc(-c3ccnc(N(C)C)n3)c12 — remaining binding (binding; 1 µM): 100%
O=C(NCC1CCOCC1)c1n[nH]cc1NC(=O)c1c(F)cccc1F — remaining binding (binding; competition with immobilised ligand; 1 µM): 70%
O=C(c1ccc(Nc2nccc(-c3cc4ccccc4s3)n2)cc1)N1CCC(N2CCCC2)CC1 — remaining binding (binding; competition with immobilised ligand; 1 µM): 61%
NS(=O)(=O)c1cc(NC(=O)C2(c3ccccc3Cl)CC2)ccc1Oc1cccc(Cl)c1 — remaining binding (cell-free assay; competition with immobilised ligand; 1 µM): 72%
CCN1CCN(Cc2ccc(C(=O)Nc3ccc(C)c(Oc4ccc5c(c4)CC(=O)N5)c3)cc2C(F)(F)F)CC1 — remaining binding (binding; competition with immobilised ligand; 1 µM): 100%
C=CC(=O)N1CCC(C(=O)NCC(=O)N2CCN(c3nc(-c4cnc(N)nc4C(F)F)nc(N4CCOCC4)n3)CC2)CC1 — remaining binding (binding; competition with immobilised ligand; 1 µM): 61%
CO[C@@H](C)c1c(Nc2ccc([C@H](N(C)C(=O)C3CCS(=O)(=O)CC3)C(F)(F)F)cc2)cnc2cc(Cl)nn12 — remaining binding (cell-free assay; competition with immobilised ligand; 1 µM): 95%
O=C(c1ccc(Nc2ncc(Cl)c(-c3ccc(Cl)s3)n2)cc1)N1CCC(N2CCCC2)CC1 — remaining binding (binding; competition with immobilised ligand; 1 µM): 66%
O=C(NCc1ncc(C(F)(F)F)cc1Cl)c1ccc2c(c1)C1(CCS(=O)(=O)CC1)[C@H](C1CC1)N2S(=O)(=O)c1ccc(F)cc1 — remaining binding (cell-free assay; competition with immobilised ligand; 1 µM): 77%
CN(c1nccc(-c2cnn3ncccc23)n1)C1CC1 — remaining binding (binding; 1 µM): 100%
CNC(=O)[C@@H]1CC[C@@H](n2c(-c3ccc4cnccc4c3)nc3ccc(C(=O)NCc4cccc(C(N)=O)c4)cc32)C1 — remaining binding (binding; competition with immobilised ligand; 1 µM): 100%
CS(=O)(=O)N1CCCC(NC(=O)[C@H](CCC2CCCCC2)NC(=O)c2ccc(CNC(=O)c3cnc4ccccn34)cc2)C1 (some centres unmarked) — remaining binding (cell-free assay; competition with immobilised ligand; 0.1 µM): 100%
C[C@H]1CCN(c2nccc(-c3cnn4ncccc34)n2)C1 — remaining binding (binding; 1 µM): 91%
c1cncc(-c2cccc(Nc3nccc(NC4CCCCC4)n3)c2)c1 — remaining binding (binding; competition with immobilised ligand; 10 µM): 62%
c1cnn2ncc(-c3ccnc(N4CCC45COC5)n3)c2c1 — remaining binding (binding; 1 µM): 84%
O=C(NCCCN1CCOCC1)c1ccc(Nc2nccc(-c3cc4ccccc4s3)n2)cc1 — remaining binding (binding; competition with immobilised ligand; 1 µM): 94%
CN(C)c1ncc(F)c(-c2cnn3ncccc23)n1 — remaining binding (binding; 1 µM): 98%
C[C@@H]1CN(c2cc(-c3nn(C)c4ccc(OC5(C)CC5)cc34)ncn2)C[C@H](C)O1 — remaining binding (cell-free assay; competition with immobilised ligand; 1 µM): 64%
